# Reference: ChEMBL document CHEMBL3784960, “New 4-Functionalized Glutamate Analogues Are Selective Agonists at Metabotropic Glutamate Receptor Subtype 2 or Selective Agonists at Metabotropic Glutamate Receptor Group III” (J Med Chem, 2016)
# pEC50, pIC50, pKi: −log10 of the molar value. The source made the active and inactive calls. The calls are words filed in the database; no cut-off is given here.
# Target: T1, Excitatory amino acid transporter 2 (Homo sapiens, UniProt P43004)
# Experiment: Inhibition of human EAAT2 assessed as [3H]Asp uptake
# Conditions: not given
# T1 sequence (P43004 whole entry): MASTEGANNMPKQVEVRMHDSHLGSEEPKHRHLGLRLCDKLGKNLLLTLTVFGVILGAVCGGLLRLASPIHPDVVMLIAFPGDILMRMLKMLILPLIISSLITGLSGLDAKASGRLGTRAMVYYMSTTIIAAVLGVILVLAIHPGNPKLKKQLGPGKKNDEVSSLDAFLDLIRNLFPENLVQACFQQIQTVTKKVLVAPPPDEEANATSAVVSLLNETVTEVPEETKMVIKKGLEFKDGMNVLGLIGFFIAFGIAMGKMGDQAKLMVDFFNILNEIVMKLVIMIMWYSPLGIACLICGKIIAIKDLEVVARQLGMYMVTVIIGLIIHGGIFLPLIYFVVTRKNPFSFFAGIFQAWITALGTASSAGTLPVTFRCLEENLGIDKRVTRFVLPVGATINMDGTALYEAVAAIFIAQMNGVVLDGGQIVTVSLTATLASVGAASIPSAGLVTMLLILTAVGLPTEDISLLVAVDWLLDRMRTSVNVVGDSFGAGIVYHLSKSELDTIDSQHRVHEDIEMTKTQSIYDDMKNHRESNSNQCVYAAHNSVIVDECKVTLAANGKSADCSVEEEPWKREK
row,Structure (SMILES),pIC50
1,N[C@@H](C[C@@]1(C(=O)O)C[C@H]1C(=O)O)C(=O)O,< 3.52

# Target: not listed separately
# Experiment: Displacement of [3H]AMPA from rat synaptosome AMPA receptor after 30 mins by microplate scintillation counter analysis
# Conditions: not given
row,Structure (SMILES),pIC50
1,N[C@@H](C[C@@]1(C(=O)O)C[C@H]1C(=O)O)C(=O)O,< 4.00

# Target: Metabotropic glutamate receptor 8 (Rattus norvegicus, UniProt P70579)
# Sequence (P70579 whole entry): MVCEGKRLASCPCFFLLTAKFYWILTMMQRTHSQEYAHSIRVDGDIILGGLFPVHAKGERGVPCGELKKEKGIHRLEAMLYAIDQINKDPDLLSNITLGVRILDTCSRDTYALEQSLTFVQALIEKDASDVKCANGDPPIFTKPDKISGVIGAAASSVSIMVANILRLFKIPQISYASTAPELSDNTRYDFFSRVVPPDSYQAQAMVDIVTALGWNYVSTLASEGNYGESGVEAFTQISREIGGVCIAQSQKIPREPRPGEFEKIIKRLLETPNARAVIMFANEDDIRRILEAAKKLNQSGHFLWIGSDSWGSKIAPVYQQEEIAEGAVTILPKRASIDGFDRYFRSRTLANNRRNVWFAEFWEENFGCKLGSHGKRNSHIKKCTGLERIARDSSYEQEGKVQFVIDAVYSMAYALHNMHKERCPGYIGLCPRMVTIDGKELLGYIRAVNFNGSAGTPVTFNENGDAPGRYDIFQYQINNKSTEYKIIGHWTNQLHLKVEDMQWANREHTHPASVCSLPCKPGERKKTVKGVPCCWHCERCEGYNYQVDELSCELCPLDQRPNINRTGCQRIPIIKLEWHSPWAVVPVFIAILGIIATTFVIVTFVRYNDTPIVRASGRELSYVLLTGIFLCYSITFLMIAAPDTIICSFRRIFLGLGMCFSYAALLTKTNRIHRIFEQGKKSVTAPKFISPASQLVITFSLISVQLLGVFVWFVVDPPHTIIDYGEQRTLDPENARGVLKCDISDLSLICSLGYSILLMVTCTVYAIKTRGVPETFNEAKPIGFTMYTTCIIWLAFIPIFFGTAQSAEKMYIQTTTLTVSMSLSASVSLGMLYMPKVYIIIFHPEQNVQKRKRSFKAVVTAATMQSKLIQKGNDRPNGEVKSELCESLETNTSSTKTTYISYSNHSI
# Experiment: Agonist activity at rat mGlu8 receptor expressed in HEK293 cells assessed as IP1 accumulation by IP-One functional assay
# Format: cell-based
# Conditions: not given
# Outline: (§1)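 HEK293 cells were transiently electroporated with the rat receptor plus a chimeric Gi/Gq protein for PLC coupling and EAAC1. Medium was replaced by Glutamax at least 2 h before agonist. IP1 accumulation was measured by HTRF 24 h post-transfection, at least in duplicate. EC50 ± SEM came from n = 4−6 experiments.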
row,Structure (SMILES),pEC50
1,N[C@@H](CCC(=O)O)C(=O)O [GLUTAMIC ACID],4.85
2,N[C@@H](C[C@@]1(C(=O)O)C[C@H]1C(=O)O)C(=O)O,< 3.00

# Same assay, conditions: hek293
row,Structure (SMILES),pEC50
1,N[C@@H](CCP(=O)(O)O)C(=O)O,7.15

# Target: T2, Excitatory amino acid transporter 1 (Homo sapiens, UniProt P43003)
# Experiment: Substrate activity at human EAAT1 assessed as [3H]Asp uptake measured up to 300 uM
# Conditions: not given
row,Structure (SMILES),Activity
1,N[C@@H](C[C@@]1(C(=O)O)C[C@H]1C(=O)O)C(=O)O,inactive

# Target: T2, Excitatory amino acid transporter 1
# Experiment: Inhibition of human EAAT1 assessed as [3H]Asp uptake
# Conditions: not given
row,Structure (SMILES),pIC50
1,N[C@@H](C[C@@]1(C(=O)O)C[C@H]1C(=O)O)C(=O)O,< 3.52

# Target: T3, Metabotropic glutamate receptor 1 (Rattus norvegicus, UniProt P23385)
# Experiment: Agonist activity at rat mGlu1 receptor expressed in HEK293 cells by intracellular Ca2+ mobilization assay
# Format: functional, cell-based
# Conditions: not given
row,Structure (SMILES),pEC50
1,NCCC[C@H](C[C@H](N)C(=O)O)C(=O)O,< 3.00
2,COC(=O)CC[C@H](C[C@H](N)C(=O)O)C(=O)O,< 3.00

# Target: not listed separately
# Experiment: Displacement of [3H]KA from rat synaptosome KA receptor after 60 mins by microplate scintillation counter analysis
# Conditions: not given
row,Structure (SMILES),pIC50
1,N[C@@H](C[C@@]1(C(=O)O)C[C@H]1C(=O)O)C(=O)O,< 4.00

# Target: T1, Excitatory amino acid transporter 2
# Experiment: Substrate activity at human EAAT2 assessed as [3H]Asp uptake measured up to 300 uM
# Conditions: not given
row,Structure (SMILES),Activity
1,N[C@@H](C[C@@]1(C(=O)O)C[C@H]1C(=O)O)C(=O)O,inactive

# Target: T3, Metabotropic glutamate receptor 1
# Experiment: Agonist activity at rat mGlu1 receptor expressed in HEK293 cells assessed as IP1 accumulation by IP-One functional assay
# Format: cell-based
# Conditions: not given
# Outline: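 Rat group I receptor transiently electroporated into HEK293 with the EAAC1 glutamate transporter; medium switched to Glutamax at least 2 h before stimulation. IP1 was read by HTRF (IP-One kit) 24 h after transfection. Runs were at least in duplicate, with EC50 ± SEM from n = 4−6 experiments.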
row,Structure (SMILES),pEC50
1,N[C@@H](C[C@@]1(C(=O)O)C[C@H]1C(=O)O)C(=O)O,< 3.00

# Target: T4, Metabotropic glutamate receptor 4 (Rattus norvegicus, UniProt P31423)
# T4 sequence (P31423 whole entry): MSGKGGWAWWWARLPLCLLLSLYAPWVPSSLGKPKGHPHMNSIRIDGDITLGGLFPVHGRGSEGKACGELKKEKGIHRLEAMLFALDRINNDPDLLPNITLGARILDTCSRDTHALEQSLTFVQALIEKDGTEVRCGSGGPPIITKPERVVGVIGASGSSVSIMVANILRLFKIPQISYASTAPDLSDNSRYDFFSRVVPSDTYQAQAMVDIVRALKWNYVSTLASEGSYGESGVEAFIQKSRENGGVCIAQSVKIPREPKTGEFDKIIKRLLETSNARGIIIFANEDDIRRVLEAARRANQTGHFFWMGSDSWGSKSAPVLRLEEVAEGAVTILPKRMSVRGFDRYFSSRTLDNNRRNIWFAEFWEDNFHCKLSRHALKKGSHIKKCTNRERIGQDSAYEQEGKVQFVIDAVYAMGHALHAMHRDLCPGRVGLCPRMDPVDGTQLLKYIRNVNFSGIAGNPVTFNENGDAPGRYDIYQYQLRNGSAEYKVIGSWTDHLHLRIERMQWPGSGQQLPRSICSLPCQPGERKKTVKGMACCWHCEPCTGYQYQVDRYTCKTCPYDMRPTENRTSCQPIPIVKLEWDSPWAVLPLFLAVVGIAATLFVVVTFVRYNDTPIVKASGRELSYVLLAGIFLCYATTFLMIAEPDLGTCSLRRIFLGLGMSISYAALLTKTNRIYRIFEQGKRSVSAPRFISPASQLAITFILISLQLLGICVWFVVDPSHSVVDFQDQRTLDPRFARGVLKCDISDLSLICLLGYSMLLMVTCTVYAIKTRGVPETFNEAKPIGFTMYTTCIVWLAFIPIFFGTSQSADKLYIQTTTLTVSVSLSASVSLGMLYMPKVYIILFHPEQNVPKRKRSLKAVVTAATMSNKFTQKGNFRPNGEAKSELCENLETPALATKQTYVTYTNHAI
# Experiment: Agonist activity at rat mGlu4 receptor expressed in HEK293 cells assessed as IP1 accumulation by IP-One functional assay
# Format: cell-based
# Conditions: not given
# Outline: as §1
row,Structure (SMILES),pEC50
1,N[C@@H](CCC(=O)O)C(=O)O [GLUTAMIC ACID],5.02
2,N[C@@H](C[C@@]1(C(=O)O)C[C@H]1C(=O)O)C(=O)O,< 3.00

# Target: Metabotropic glutamate receptor 7 (Rattus norvegicus, UniProt P35400)
# Experiment: Agonist activity at rat mGlu7 receptor expressed in HEK293 cells assessed as IP1 accumulation by IP-One functional assay
# Format: cell-based
# Conditions: not given
# Outline: as §1
row,Structure (SMILES),pEC50
1,N[C@@H](CCP(=O)(O)O)C(=O)O,3.47
2,N[C@@H](C[C@@]1(C(=O)O)C[C@H]1C(=O)O)C(=O)O,< 3.00

# Target: T5, Excitatory amino acid transporter 3 (Homo sapiens, UniProt P43005)
# T5 sequence (P43005 whole entry): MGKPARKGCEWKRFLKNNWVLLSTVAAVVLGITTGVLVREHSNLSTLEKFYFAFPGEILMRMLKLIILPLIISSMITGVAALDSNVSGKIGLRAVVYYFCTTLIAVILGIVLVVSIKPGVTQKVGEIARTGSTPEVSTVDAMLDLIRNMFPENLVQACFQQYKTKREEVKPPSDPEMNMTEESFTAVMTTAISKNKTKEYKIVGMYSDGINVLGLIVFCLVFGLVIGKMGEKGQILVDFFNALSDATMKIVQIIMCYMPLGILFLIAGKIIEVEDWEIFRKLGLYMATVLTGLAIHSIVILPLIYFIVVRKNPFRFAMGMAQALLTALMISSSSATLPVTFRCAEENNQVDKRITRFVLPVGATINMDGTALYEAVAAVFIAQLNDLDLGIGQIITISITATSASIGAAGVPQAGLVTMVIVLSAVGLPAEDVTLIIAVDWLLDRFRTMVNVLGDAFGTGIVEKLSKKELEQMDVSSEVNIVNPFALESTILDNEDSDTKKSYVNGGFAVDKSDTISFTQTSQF
# Experiment: Inhibition of human EAAT3 assessed as [3H]Asp uptake
# Conditions: not given
row,Structure (SMILES),pIC50
1,N[C@@H](C[C@@]1(C(=O)O)C[C@H]1C(=O)O)C(=O)O,< 3.52

# Target: T6, Metabotropic glutamate receptor 2 (Rattus norvegicus, UniProt P31421)
# T6 sequence (P31421 whole entry): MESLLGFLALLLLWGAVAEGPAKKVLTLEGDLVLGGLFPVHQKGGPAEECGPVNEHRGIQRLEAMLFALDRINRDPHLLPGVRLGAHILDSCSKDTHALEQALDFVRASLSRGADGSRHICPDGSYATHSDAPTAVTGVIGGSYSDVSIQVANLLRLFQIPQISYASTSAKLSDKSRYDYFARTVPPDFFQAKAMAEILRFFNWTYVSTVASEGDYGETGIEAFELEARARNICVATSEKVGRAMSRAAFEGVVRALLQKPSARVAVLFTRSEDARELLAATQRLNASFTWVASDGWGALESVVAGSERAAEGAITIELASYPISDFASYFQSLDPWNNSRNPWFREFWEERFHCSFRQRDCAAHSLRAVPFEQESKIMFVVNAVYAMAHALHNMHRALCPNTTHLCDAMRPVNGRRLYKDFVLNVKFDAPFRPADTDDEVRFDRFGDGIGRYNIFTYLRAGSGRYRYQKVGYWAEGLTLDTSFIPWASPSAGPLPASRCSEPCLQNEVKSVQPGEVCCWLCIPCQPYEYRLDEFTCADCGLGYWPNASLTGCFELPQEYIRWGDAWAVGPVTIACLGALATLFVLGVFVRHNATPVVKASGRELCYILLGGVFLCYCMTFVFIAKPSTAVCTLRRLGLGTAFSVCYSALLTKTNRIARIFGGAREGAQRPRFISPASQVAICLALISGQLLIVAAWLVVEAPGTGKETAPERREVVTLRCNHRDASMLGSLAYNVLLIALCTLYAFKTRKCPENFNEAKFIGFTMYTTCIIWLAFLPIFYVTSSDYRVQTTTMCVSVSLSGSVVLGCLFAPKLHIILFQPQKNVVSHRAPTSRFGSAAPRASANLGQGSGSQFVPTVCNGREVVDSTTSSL
# Experiment: Agonist activity at rat mGlu2 receptor by FRET based mGlu sensor assay
# Conditions: not given
# Outline: (§2)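 Receptor carried an N-terminal SNAP-tag and was transfected into HEK293 cells. At 24 h, surface receptors were labelled for 1 h with 100 nM SNAP-Lumi4-Tb (donor) and 60 nM SNAP Green (acceptor), washed three times, then drug was added. Time-resolved FRET was recorded at 520 nm, at least in duplicate.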
row,Structure (SMILES),pEC50
1,N[C@@H](C[C@@]1(C(=O)O)C[C@H]1C(=O)O)C(=O)O,< 3.00

# Target: T6, Metabotropic glutamate receptor 2
# Experiment: Agonist activity at rat mGlu2 receptor expressed in HEK293 cells by [35S]GTP-gamma binding assay
# Format: cell-based
# Conditions: read-out: EC50
row,Structure (SMILES),pEC50
1,NCCC[C@H](C[C@H](N)C(=O)O)C(=O)O,4.31
2,COC(=O)CC[C@H](C[C@H](N)C(=O)O)C(=O)O,< 3.00

# Same assay, conditions: read-out: pEC50 (converted)
row,Structure (SMILES),EC50 [µM]
1,NCCC[C@H](C[C@H](N)C(=O)O)C(=O)O,4.9

# Target: Metabotropic glutamate receptor 6 (Rattus norvegicus, UniProt P35349)
# Sequence (P35349 whole entry): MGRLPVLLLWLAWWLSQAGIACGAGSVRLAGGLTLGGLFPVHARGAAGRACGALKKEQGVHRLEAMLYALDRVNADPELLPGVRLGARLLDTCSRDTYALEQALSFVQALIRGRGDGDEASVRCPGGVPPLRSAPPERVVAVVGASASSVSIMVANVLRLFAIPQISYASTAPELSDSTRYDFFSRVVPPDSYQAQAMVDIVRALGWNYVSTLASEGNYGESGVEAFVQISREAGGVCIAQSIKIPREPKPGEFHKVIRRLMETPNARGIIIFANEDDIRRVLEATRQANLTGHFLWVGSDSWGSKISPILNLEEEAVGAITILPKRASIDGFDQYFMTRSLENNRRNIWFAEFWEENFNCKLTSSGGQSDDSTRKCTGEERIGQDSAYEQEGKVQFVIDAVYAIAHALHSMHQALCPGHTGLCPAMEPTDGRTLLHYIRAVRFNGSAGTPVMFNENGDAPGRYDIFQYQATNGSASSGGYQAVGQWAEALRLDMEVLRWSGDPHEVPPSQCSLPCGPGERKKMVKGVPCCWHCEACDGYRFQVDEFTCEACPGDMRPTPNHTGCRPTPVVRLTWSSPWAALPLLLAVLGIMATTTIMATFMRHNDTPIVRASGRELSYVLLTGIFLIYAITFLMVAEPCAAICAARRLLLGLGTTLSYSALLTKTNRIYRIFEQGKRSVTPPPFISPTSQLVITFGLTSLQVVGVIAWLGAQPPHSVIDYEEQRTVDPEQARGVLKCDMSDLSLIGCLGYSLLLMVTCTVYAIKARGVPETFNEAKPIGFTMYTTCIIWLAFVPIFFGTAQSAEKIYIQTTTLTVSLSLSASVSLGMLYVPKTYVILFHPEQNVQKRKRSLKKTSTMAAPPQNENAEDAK
# Experiment: Agonist activity at rat mGlu6 receptor expressed in HEK293 cells assessed as IP1 accumulation by IP-One functional assay
# Format: cell-based
# Conditions: not given
# Outline: as §1
row,Structure (SMILES),pEC50
1,N[C@@H](CCC(=O)O)C(=O)O [GLUTAMIC ACID],4.19
2,N[C@@H](CCP(=O)(O)O)C(=O)O,5.72
3,N[C@@H](C[C@@]1(C(=O)O)C[C@H]1C(=O)O)C(=O)O,< 3.00

# Target: Glutamate NMDA receptor
# Experiment: Displacement of [3H]CGP from rat synaptosome NMDA receptor after 60 mins by microplate scintillation counter analysis
# Format: protein-complex assay
# Conditions: not given
row,Structure (SMILES),pKi
1,N[C@@H](C[C@@]1(C(=O)O)C[C@H]1C(=O)O)C(=O)O,< 4.00

# Target: T7, Metabotropic glutamate receptor 5 (Rattus norvegicus, UniProt P31424)
# Experiment: Agonist activity at rat mGlu5 receptor expressed in HEK293 cells by intracellular Ca2+ mobilization assay
# Format: functional, cell-based
# Conditions: not given
row,Structure (SMILES),pEC50
1,NCCC[C@H](C[C@H](N)C(=O)O)C(=O)O,< 3.00
2,COC(=O)CC[C@H](C[C@H](N)C(=O)O)C(=O)O,< 3.00

# Target: Metabotropic glutamate receptor 7 (Homo sapiens, UniProt Q14831)
# Experiment: Agonist activity at human mGlu7 receptor expressed in HEK293 assessed as inhibition of forskolin stimulated cAMP production
# Format: functional, cell-based
# Conditions: not given
row,Structure (SMILES),pEC50
1,NCCC[C@H](C[C@H](N)C(=O)O)C(=O)O,< 3.00
2,N[C@@H](CCC(=O)O)C(=O)O [GLUTAMIC ACID],5.93

# Target: T6, Metabotropic glutamate receptor 2
# Experiment: Agonist activity at rat mGlu2 receptor expressed in HEK293 cells assessed as IP1 accumulation by IP-One functional assay
# Format: cell-based
# Conditions: not given
# Outline: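 HEK293 cells were transiently electroporated with the rat receptor plus a chimeric Gi/Gq protein for PLC coupling and EAAC1. Medium was replaced by Glutamax at least 2 h before agonist. IP1 accumulation was measured by HTRF 24 h post-transfection, at least in duplicate.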
row,Structure (SMILES),pEC50
1,N[C@@H](C[C@@]1(C(=O)O)C[C@H]1C(=O)O)C(=O)O,< 3.00

# Target: T8, Metabotropic glutamate receptor 3 (Rattus norvegicus, UniProt P31422)
# T8 sequence (P31422 whole entry): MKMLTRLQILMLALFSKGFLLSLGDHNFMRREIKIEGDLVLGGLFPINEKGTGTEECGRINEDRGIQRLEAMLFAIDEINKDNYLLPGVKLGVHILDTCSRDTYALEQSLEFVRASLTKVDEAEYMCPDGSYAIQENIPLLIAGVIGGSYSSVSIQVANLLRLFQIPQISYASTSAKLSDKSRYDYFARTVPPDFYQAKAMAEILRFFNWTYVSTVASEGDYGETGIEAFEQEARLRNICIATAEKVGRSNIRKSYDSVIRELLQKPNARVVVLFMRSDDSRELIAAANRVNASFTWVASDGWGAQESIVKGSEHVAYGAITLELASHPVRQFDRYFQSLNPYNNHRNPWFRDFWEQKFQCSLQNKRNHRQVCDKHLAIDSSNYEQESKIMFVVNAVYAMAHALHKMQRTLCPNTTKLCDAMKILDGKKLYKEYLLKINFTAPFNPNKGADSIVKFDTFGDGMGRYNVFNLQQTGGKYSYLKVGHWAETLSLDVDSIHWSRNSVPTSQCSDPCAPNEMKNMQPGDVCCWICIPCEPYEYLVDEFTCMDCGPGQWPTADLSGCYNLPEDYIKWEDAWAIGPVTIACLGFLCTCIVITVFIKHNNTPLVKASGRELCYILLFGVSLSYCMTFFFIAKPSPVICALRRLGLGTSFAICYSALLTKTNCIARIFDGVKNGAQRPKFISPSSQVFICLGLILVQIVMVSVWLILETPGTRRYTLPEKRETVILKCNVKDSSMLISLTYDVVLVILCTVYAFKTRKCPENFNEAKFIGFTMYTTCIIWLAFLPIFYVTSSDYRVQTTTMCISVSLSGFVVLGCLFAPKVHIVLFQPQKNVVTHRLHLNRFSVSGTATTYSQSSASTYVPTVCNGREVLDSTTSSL
# Experiment: Agonist activity at rat mGlu3 receptor expressed in HEK293 cells by [35S]GTP-gamma binding assay
# Format: cell-based
# Conditions: not given
row,Structure (SMILES),pEC50
1,NCCC[C@H](C[C@H](N)C(=O)O)C(=O)O,< 3.00
2,N[C@@H](CCC(=O)O)C(=O)O [GLUTAMIC ACID],7.22

# Target: T4, Metabotropic glutamate receptor 4
# Experiment: Agonist activity at rat mGlu4 receptor expressed in HEK293 cells assessed as inhibition of forskolin stimulated cAMP production
# Format: functional, cell-based
# Conditions: not given
row,Structure (SMILES),pEC50
1,NCCC[C@H](C[C@H](N)C(=O)O)C(=O)O,< 3.00
2,COC(=O)CC[C@H](C[C@H](N)C(=O)O)C(=O)O,< 3.00

# Target: T7, Metabotropic glutamate receptor 5
# Experiment: Agonist activity at rat mGlu5 receptor expressed in HEK293 cells assessed as IP1 accumulation by IP-One functional assay
# Format: cell-based
# Conditions: not given
row,Structure (SMILES),pEC50
1,N[C@@H](C[C@@]1(C(=O)O)C[C@H]1C(=O)O)C(=O)O,< 3.00

# Target: T8, Metabotropic glutamate receptor 3
# Experiment: Agonist activity at rat mGlu3 receptor by FRET based mGlu sensor assay
# Conditions: not given
# Outline: as §2, with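 “duplicate. EC50 ± SEM came from n = 4−6 experiments.” for “duplicate.”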
row,Structure (SMILES),pEC50
1,N[C@@H](CCC(=O)O)C(=O)O [GLUTAMIC ACID],5.47
2,N[C@@H](C[C@@]1(C(=O)O)C[C@H]1C(=O)O)C(=O)O,< 3.00
